ChEMBL document CHEMBL2163328, “Inhibition of TNF-α-Induced Inflammation by andrographolide via down-regulation of the PI3K/Akt signaling pathway” (J Nat Prod, 2011)
The source made the active and inactive calls. The calls are words filed in the database; no cut-off is given here.

Legend:
HUVEC [1] = test: Inhibition of TNFalpha-stimulated DNA binding activity of NFkappaB in HUVEC at 10 to 25 uM pretreated for 16 hrs before TNFalpha challenge measured after 30 mins by EMSA; assay type: cell-based; conditions: Homo sapiens
Outline: (§1)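 EMSA: nuclear extracts prepared by hypotonic then hypertonic (400 mM KCl) extraction. 2 μg nuclear protein incubated with biotin-labeled NF-κB probe and poly(dI-dC) at room temperature for 30 min. Complexes separated on 6% TBE-PAGE, transferred to nylon and detected with streptavidin-HRP. Specificity checked with 100-fold excess unlabeled and mutant oligonucleotides.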

HUVEC [2] = test: Inhibition of TNFalpha-stimulated ICAM-1 mRNA expression in HUVEC at 10 to 25 uM pretreated for 16 hrs before TNFalpha challenge measured after 6 hrs by RT-PCR analysis; assay type: functional, cell-based; conditions: Homo sapiens
Outline: (§2)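 HUVEC pretreated 16 h, then TNF-α 1 ng/mL for 6 h. Total RNA isolated with TRIzol; 4 μg reverse-transcribed with M-MLV RT and oligo(dT). ICAM-1 amplified for 32 cycles (94 °C 1 min, 55 °C 1 min, 72 °C 2 min) after 95 °C for 5 min. Normalized to GAPDH; products resolved on 1% agarose and quantified by densitometry.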

HUVEC [3] = test: Inhibition of TNFalpha-stimulated human ICAM-1 promoter activity expressed in HUVEC assessed as […] activity at 10 to 25 uM pretreated for 30 mins before TNFalpha challenge measured after 5 hrs by luciferase reporter gene assay; assay type: functional, cell-based
Outline: (§3)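 HUVEC transiently transfected by nanofection with human ICAM-1 promoter-luciferase (pIC339) plus pSV-β-galactosidase for 4 h. Pretreated 30 min, then TNF-α 1 ng/mL for 5 h. Luciferase activity measured in lysate supernatants and normalized to β-galactosidase activity for transfection efficiency. Three independent experiments.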

[4] = Cytotoxicity against TNFalpha-stimulated HUVEC assessed as cell viability at 5 uM pretreated for 16 hrs before TNFalpha challenge measured after 6 hrs by MTT assay (reference value: 103.8 +/- 6.1%); assay type: cell-based; conditions: human, TNFalpha-stimulated HUVEC cells; read-out: Activity
HUVEC [5] = test: Inhibition of TNFalpha-stimulated human ICAM-1 promoter activity expressed in HUVEC assessed as […] activity at 20 uM pretreated for 30 mins before TNFalpha challenge measured after 5 hrs by luciferase reporter gene assay; assay type: functional, cell-based; outline: as §3
HUVEC [6] = test: Inhibition of TNFalpha-stimulated ICAM-1 mRNA expression in HUVEC at 20 uM pretreated for 16 hrs before TNFalpha challenge measured after 6 hrs by RT-PCR analysis; assay type: functional, cell-based; conditions: Homo sapiens; outline: as §2
[7] = target: RAC-alpha serine/threonine-protein kinase (Homo sapiens) (UniProt P31749); test: Induction of Akt1 phosphorylation at Ser473 expressed in HUVEC by Western blot analysis; assay type: cell-based
Sequence of RAC-alpha serine/threonine-protein kinase (Homo sapiens) (P31749 whole entry): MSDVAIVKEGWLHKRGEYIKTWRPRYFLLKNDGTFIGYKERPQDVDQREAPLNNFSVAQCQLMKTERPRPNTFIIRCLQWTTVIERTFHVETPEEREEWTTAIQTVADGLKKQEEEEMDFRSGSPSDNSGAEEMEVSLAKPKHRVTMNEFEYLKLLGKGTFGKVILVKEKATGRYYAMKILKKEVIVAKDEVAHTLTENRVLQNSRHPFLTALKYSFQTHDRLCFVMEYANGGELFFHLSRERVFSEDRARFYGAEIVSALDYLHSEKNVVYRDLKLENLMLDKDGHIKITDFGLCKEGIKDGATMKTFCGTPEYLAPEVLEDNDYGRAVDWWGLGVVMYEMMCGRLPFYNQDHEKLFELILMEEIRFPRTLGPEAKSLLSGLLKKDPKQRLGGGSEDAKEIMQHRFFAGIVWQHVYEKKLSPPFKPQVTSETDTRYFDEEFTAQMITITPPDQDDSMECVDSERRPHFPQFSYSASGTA

HUVEC [8] = test: Inhibition of TNFalpha-stimulated cell surface ICAM-1 expression in HUVEC at 5 to 20 uM pretreated for 16 hrs before TNFalpha challenge measured after 6 hrs by flow cytometry; assay type: functional, cell-based; conditions: Homo sapiens
Outline: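 Cell-surface ICAM-1 by flow cytometry. HUVEC pretreated 16 h, then TNF-α 1 ng/mL for 6 h. Cells detached with trypsin and stained with FITC anti-ICAM-1 at 4 °C for 45 min in the dark. Washed three times in cold PBS before analysis. Three independent experiments.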

[9] = target: RAC-alpha serine/threonine-protein kinase (Homo sapiens) (UniProt P31749); test: Inhibition of TNFalpha-stimulated AKT1-mediated ICAM-1 expression in HUVEC assessed as ICAM1 level at 10 uM pretreated for 16 hrs before TNFalpha challenge measured after 6 hrs by Western blot analysis (reference value: 345%); assay type: cell-based; design: scale not given: the % may be the effect or the level left
[10] = target: RAC-alpha serine/threonine-protein kinase (Homo sapiens) (UniProt P31749); test: Inhibition of TNFalpha-stimulated ICAM-1 expression in HUVEC transfected with activated AKT1 assessed as ICAM1 level at 10 uM incubated for 16 hrs by Western blot (reference value: 249%); assay type: cell-based; design: scale not given: the % may be the effect or the level left
HUVEC [11] = test: Inhibition of TNFalpha-stimulated NFkappaB activation in HUVEC assessed as reduction of IkappaB degradation at 20 uM pretreated for 16 hrs before TNFalpha challenge measured after 30 mins by […]; assay type: cell-based; conditions: Homo sapiens
HUVEC [12] = test: Inhibition of TNFalpha-stimulated HUVEC adhesion to BCECF-AM-labeled human HL60 cells at 20 uM pretreated for 16 hrs before TNFalpha challenge measured after 6 hrs by fluorescence assay; assay type: functional
Outline: (§4)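 HUVEC grown to 80% confluence, pretreated 16 h, then TNF-α 1 ng/mL for 6 h. Co-incubated with 4 × 10^5 BCECF-AM-labeled HL-60 cells per well, 37 °C, 30 min. Nonadherent cells removed by inverted centrifugation at 100g for 5 min. Bound cells lysed in 1% SDS; fluorescence read at ex 490/em 520 nm and converted to adherent cells/well by standard curve. Three independent experiments.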

HUVEC [13] = test: Inhibition of TNFalpha-stimulated DNA binding activity of NFkappaB in HUVEC at 5 to 20 uM pretreated for 16 hrs before TNFalpha challenge measured after 30 mins by EMSA; assay type: cell-based; conditions: Homo sapiens; outline: as §1
HUVEC [14] = test: Inhibition of TNFalpha-stimulated total ICAM-1 expression in HUVEC at 5 to 20 uM pretreated for 16 hrs before TNFalpha challenge measured after 6 hrs by Western blot analysis; assay type: functional, cell-based; conditions: Homo sapiens
Outline: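 HUVEC pretreated 16 h, then TNF-α 1 ng/mL for 6 h. Lysed in Tris/EDTA/PMSF/aprotinin buffer at pH 7.4; equal protein run on SDS-PAGE and transferred to PVDF. Blocked in 5% milk at 4 °C overnight, probed with anti-ICAM-1 and HRP secondary. ECL detection with densitometric quantitation. Means ± SD, n = 3.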

HUVEC [15] = test: Toxicity in HUVEC assessed as induction of ICAM-1 expression at 5 to 20 uM measured after 6 hrs by Western blot analysis; assay type: cell-based; conditions: human
HUVEC [16] = test: Induction of NFkappaB activation in HUVEC by EMSA; assay type: cell-based; conditions: Homo sapiens; outline: as §1
HUVEC [17] = test: Toxicity assessed as induction of HUVEC adhesion to BCECF-AM-labeled human HL60 cells by fluorescence assay; assay type: cell-based; outline: as §4
[18] = target: RAC-alpha serine/threonine-protein kinase (Homo sapiens) (UniProt P31749); test: Inhibition of activated Akt1 phosphorylation at Ser473 expressed in HUVEC transfected with activated AKT1 assessed as pAKT level at 10 uM after 16 hrs by Western blot analysis (reference value: 272%); assay type: cell-based; design: scale not given: the % may be the effect or the level left
[19] = target: Transcription factor p65 (Homo sapiens) (UniProt Q04206); test: Inhibition of TNFalpha-stimulated NFkappaB activation in HUVEC assessed as reduction of nuclear p65 level at 20 uM pretreated for 16 hrs before TNFalpha challenge measured after 30 mins by […]
Sequence of Transcription factor p65 (Homo sapiens) (Q04206 whole entry): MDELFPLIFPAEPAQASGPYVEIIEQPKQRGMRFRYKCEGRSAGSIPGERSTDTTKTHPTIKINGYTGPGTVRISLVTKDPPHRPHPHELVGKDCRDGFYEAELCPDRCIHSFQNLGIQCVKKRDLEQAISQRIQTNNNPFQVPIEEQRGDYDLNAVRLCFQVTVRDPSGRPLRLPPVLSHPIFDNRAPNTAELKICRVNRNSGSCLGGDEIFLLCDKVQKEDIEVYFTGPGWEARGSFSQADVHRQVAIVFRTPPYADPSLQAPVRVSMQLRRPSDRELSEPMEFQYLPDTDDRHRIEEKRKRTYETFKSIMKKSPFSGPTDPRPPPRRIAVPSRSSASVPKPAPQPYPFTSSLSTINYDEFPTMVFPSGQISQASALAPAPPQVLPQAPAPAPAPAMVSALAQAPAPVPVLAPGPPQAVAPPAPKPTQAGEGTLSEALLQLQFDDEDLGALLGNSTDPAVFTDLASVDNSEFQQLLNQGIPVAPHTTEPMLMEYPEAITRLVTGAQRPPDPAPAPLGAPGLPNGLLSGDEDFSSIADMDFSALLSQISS

[20] = target: RAC-alpha serine/threonine-protein kinase (Homo sapiens) (UniProt P31749); test: Inhibition of TNFalpha-stimulated Akt1 phosphorylation at Ser473 in HUVEC at 20 uM pretreated for 16 hrs before TNFalpha challenge measured after 15 mins by Western blot analysis
[21] = target: RAC-alpha serine/threonine-protein kinase (Homo sapiens) (UniProt P31749); test: Inhibition of TNFalpha-stimulated Akt1 phosphorylation at Ser473 assessed as pAKT level in HUVEC at 10 uM pretreated for 16 hrs before TNFalpha challenge measured after 6 hrs by Western blot analysis (reference value: 249%); design: scale not given: the % may be the effect or the level left
[22] = Cytotoxicity against TNFalpha-stimulated HUVEC assessed as cell viability at 10 uM pretreated for 16 hrs before TNFalpha challenge measured after 6 hrs by MTT assay (reference value: 103.8 +/- 6.1%); assay type: cell-based; conditions: human, TNFalpha-stimulated HUVEC cells; read-out: Activity
[23] = Cytotoxicity against TNFalpha-stimulated HUVEC assessed as cell viability at 20 uM pretreated for 16 hrs before TNFalpha challenge measured after 6 hrs by MTT assay (reference value: 103.8 +/- 6.1%); assay type: cell-based; conditions: human, TNFalpha-stimulated HUVEC cells; read-out: Activity

## O=c1cc(N2CCOCC2)oc2c(-c3ccccc3)cccc12
HUVEC [1]
  inhibition: Active
HUVEC [2]
  inhibition: Active
HUVEC [3]
  inhibition: Active

## C=C1CC[C@@H]2[C@](C)(CO)[C@H](O)CC[C@@]2(C)[C@@H]1C/C=C1/C(=O)OC[C@H]1O [ANDROGRAPHOLIDE]
[4]
  viability at 6 h, 5 µM: 96.4%
HUVEC [5]
  inhibition: Active
HUVEC [6]
  inhibition: Active
[7]
  Activity: inactive
HUVEC [8]
  inhibition: Active
[9]
  Activity: 36%
[10]
  Activity: 177%
HUVEC [11]
  inhibition: Active
HUVEC [12]
  inhibition at 20 µM: 73%
HUVEC [13]
  inhibition: Active
HUVEC [14]
  inhibition: Active
HUVEC [15]
  Activity: Non-toxic
HUVEC [16]
  Activity: inactive
HUVEC [17]
  Activity: Non-toxic
[18]
  Activity: 111%
[19]
  inhibition: Active
[20]
  inhibition: Active
[21]
  Activity: 127%
[22]
  viability at 6 h, 10 µM: 94.6%
[23]
  viability at 6 h, 20 µM: 87.5%
